Only some compounds are listed: those with a hit (about 1.5% of all), similar ones and a draw of the others.
NR2E3 ag-1 = human photoreceptor-specific nuclear receptor agonism. Q9Y5X4. CHO-S Gal4-NCOR/VP16-NR2E3 two-hybrid, luciferase. inhibition of corepressor binding, % at 3.98 µM. actives 0.35% (n = 360,000). AID 602229;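 active means inhibition above the mean of all tested compounds plus 3 SD, cut at about 70% in these data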;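 further: 0% = DMSO with NR2E3 transfected cells and 100% = cells lacking NR2E3 construct; higher means lower luciferase signal from less NR2E3 corepressor binding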
Rev-erbA mod = Rev-erb alpha (human) modulation | activity, % at 10 µM | P20393 | Rev-erbα–FITC-DNA binding, fluorescence polarization, 90 min | AID 1259318 | actives 0.79% (n = 370,000);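 active means activity above about 14%, limit read from the data; passing the limit was not always enough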;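 further: 0% = DMSO wells with 35 nM protein and 100% = DMSO wells with 750 nM protein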
Target sequence (P20393 whole entry, looked up): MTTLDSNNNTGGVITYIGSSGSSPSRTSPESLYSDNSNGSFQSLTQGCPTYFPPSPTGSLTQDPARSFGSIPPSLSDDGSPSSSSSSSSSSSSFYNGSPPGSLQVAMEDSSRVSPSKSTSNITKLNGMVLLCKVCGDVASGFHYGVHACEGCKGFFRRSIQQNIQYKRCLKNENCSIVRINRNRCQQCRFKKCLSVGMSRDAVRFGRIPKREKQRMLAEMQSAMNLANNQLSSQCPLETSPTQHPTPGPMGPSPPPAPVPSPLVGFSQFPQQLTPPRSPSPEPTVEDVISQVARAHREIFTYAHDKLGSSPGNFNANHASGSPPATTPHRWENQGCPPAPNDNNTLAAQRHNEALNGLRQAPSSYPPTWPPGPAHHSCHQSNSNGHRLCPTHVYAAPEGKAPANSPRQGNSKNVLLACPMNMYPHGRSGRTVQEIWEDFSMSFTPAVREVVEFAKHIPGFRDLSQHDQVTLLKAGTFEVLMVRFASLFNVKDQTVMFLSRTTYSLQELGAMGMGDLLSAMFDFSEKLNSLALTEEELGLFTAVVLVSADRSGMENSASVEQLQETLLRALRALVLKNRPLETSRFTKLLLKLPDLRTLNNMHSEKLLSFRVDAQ
NR2E3 ag-2 = agonists of human nuclear receptor NR2E3 | Q9Y5X4 | actives 0.12% (n = 320,000) | GST-NR2E3/biotin-RetCOR TR-FRET, 1536-well | AID 2300 | inhibition of corepressor binding, % at 4.78 µM;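 active means percent inhibition above the cutoff of mean plus 3 SD of all tested compounds, set per screening campaign, cut at about 20% in these data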;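 further: 0% = DMSO wells and 100% = biotin wells as full block of FRET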
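Assay system: NR2E3–RetCOR corepressor complex. Quantity: 1.35 nM GST-NR2E3. Buffer or medium: pH 7.5 Tris-based buffer. Reagent: biotinylated RetCOR corepressor at 7 nM final. Schedule: 5 h at 4 °C. Detection: TR-FRET, emission read at 617 and 671 nm. Replicates: one well per compound, singlicate testing.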
PG9 Ab binder = PG9 antibody binding by small molecule | TR-FRET gp120-PG9 antibody binding | inhibition, % at 6.7 µM | actives 0.43% (n = 360,000); in the data active means inhibition above about 8.5%
Rev-erbA confirm = confirmation of modulators of human Rev-erb alpha DNA binding; shares compounds with Rev-erbA mod; Rev-erb alpha FITC-DNA binding, fluorescence polarization, 90 min; activation, % at 25 µM; actives 61% (n = 3,000);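 active means activation at or above a set limit, or at least 3 SD above the negative control mean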;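 further: 0% = 35 nM protein with DMSO and 100% = 750 nM protein high control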
RORg counter = RORgamma DNA-binding activity, dose-response counter-screen. shares compounds with Rev-erbA mod. purified RORgamma protein-FITC-DNA binding, fluorescence polarization. IC50, µM. actives 8% (n = 910). AID 1259320;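 active means Compounds whose fitted half-maximal concentration for disrupting protein-DNA binding is below 10 micromolar; the record names Rev-erb in its text, so the target is in doubt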
The depositor's hits bear a star.

Results for CCCc1cc(=O)oc2cc(C)cc(OC(C)C(=O)NCc3ccncc3)c12 (stereo not given) ?
NR2E3 ag-1: 22; Rev-erbA mod: 23*; NR2E3 ag-2: 0; PG9 Ab binder: -2; Rev-erbA confirm: 21*

Results for COc1ccc(C(=O)NCC(=O)Nc2ccc(F)cc2)cc1OC ?
NR2E3 ag-1: 4; Rev-erbA mod: 0; NR2E3 ag-2: 2; PG9 Ab binder: -1

Results for CCOC(=O)c1c(C2CC2)csc1NC(=O)COC(=O)c1cnc(Cl)c(Cl)c1 ?
NR2E3 ag-1: -5; Rev-erbA mod: 81*; NR2E3 ag-2: 0; PG9 Ab binder: -1; Rev-erbA confirm: 80*; RORg counter: >40

Results for COc1ccc(C2C(C(=O)c3ccc(C)o3)=C(O)C(=O)N2Cc2ccco2)cc1OC (stereo not given) ?
NR2E3 ag-1: -27; Rev-erbA mod: -1; NR2E3 ag-2: 8; PG9 Ab binder: -1

What do the screens show for `Cc1cc2c(=O)oc(-c3ccc(Br)cc3)nc2s1`?
NR2E3 ag-1: -21; Rev-erbA mod: 31*; NR2E3 ag-2: 0; PG9 Ab binder: 0; Rev-erbA confirm: 7

Results for CCCSc1nc(SCC(=O)NCc2ccccc2)c2c3c(sc2n1)COC(C)(C)C3 ?
NR2E3 ag-1: -14; Rev-erbA mod: 45*; NR2E3 ag-2: 0; PG9 Ab binder: 0; Rev-erbA confirm: 15

How did CCOC(=O)[C@]12CCCC=C1N(Cc1ccc(OC)cc1)C(=O)[C@@H]2CC(=O)N1CCCC1 do in these assays?
Rev-erbA mod: 2

Results for COc1ccc(-c2csc3ncnc(N4CCN(S(=O)(=O)c5cccc(Br)c5)CC4)c23)cc1 ?
NR2E3 ag-1: 2; Rev-erbA mod: 16*; NR2E3 ag-2: -2; PG9 Ab binder: 7; Rev-erbA confirm: 18*

How did CCC(=O)c1cc2c(cc1NC(=O)c1ccc(C)cc1)OCCO2 do in these assays?
NR2E3 ag-1: -11; Rev-erbA mod: 1; NR2E3 ag-2: 2; PG9 Ab binder: -2

Results for O=C1CCC[C@H]2Cc3nc4cc5c(cc4cc3C[C@]23CCCN13)OCO5 ?
Rev-erbA mod: 2

How did c1ccc(Oc2nnc(-c3cccs3)c3ccccc23)cc1 do in these assays?
NR2E3 ag-1: -12; Rev-erbA mod: 26*; NR2E3 ag-2: 4; PG9 Ab binder: -3; Rev-erbA confirm: 11

Results for COc1ccc(Oc2nnc(-c3ccc(C)cc3)c3ccccc23)cc1 ?
NR2E3 ag-1: 7; Rev-erbA mod: 27*; NR2E3 ag-2: 3; PG9 Ab binder: 2; Rev-erbA confirm: 15

Results for CN(C)c1ccc(C=Cc2nccc3ccccc23)cc1 ?
NR2E3 ag-1: -91; Rev-erbA mod: 303*; PG9 Ab binder: -3; Rev-erbA confirm: 346*; RORg counter: >40

What do the screens show for `Cn1c(=O)c2c(SCC(=O)NCc3ccco3)nc(-c3ccccc3Cl)nc2n(C)c1=O`?
NR2E3 ag-1: -30; Rev-erbA mod: -3; NR2E3 ag-2: 0; PG9 Ab binder: -1

Results for CCOC(=O)c1c(-c2cccs2)csc1NC(=O)c1ccco1 ?
NR2E3 ag-1: -42; Rev-erbA mod: 36*; NR2E3 ag-2: 1; PG9 Ab binder: -2; Rev-erbA confirm: 11

Results for Cc1ccc(S(=O)(=O)Nc2ccc(C(=O)N3CCCC3)cc2)cc1 ?
NR2E3 ag-1: 11; Rev-erbA mod: -5; NR2E3 ag-2: 3; PG9 Ab binder: -1

What do the screens show for `CCN1C(=O)c2cccc3c(N)ccc(c23)C1=O`?
NR2E3 ag-1: -21; Rev-erbA mod: 240*; NR2E3 ag-2: -6; PG9 Ab binder: -8; Rev-erbA confirm: 246*; RORg counter: 5.3*

What do the screens show for `Cc1ccc(-c2nc(N)c3c(-c4ccc(C)cc4)nn(C(C)(C)C)c3n2)cc1`?
NR2E3 ag-1: 1; Rev-erbA mod: 30*; NR2E3 ag-2: 1; PG9 Ab binder: 1; Rev-erbA confirm: -1

How did COc1ccc(NC(=O)c2oc3ccccc3c2NC(=O)COc2ccccc2OC)c(OC)c1 do in these assays?
NR2E3 ag-1: -9; Rev-erbA mod: 42*; NR2E3 ag-2: 0; PG9 Ab binder: -2; Rev-erbA confirm: 31*

What do the screens show for `O=c1c2ccc(F)cc2nc2sc(Nc3ccc4c(c3)CCC4)nn12`?
Rev-erbA mod: 74*; Rev-erbA confirm: 2

What do the screens show for `CN(CC#CC1=CCCCC1)/C(N)=N/C(=O)OCc1ccccc1`?
Rev-erbA mod: 2

How did Cc1cc(C)c(NC(=O)CSc2nc(COc3ccccc3)nc3ccccc23)c(C)c1 do in these assays?
NR2E3 ag-1: -26; Rev-erbA mod: 55*; NR2E3 ag-2: -5; PG9 Ab binder: 0; Rev-erbA confirm: 47*; RORg counter: >40

What do the screens show for `C[C@H]1[C@@H](OC(=O)Nc2cc(Cl)ccc2Cl)CC[C@@]23CCCN2C(=O)CCC[C@@H]13`?
Rev-erbA mod: -4

Results for CN(C)c1ccc(-c2nnn(CC(=O)NCc3ccc4c(c3)OCO4)n2)cc1 ?
NR2E3 ag-1: -47; Rev-erbA mod: 15*; NR2E3 ag-2: 6; PG9 Ab binder: 7; Rev-erbA confirm: 7

What do the screens show for `CCc1nnc(NS(=O)(=O)c2ccc(Nc3ccc([N+](=O)[O-])c4nonc34)cc2)s1`?
NR2E3 ag-1: 9; Rev-erbA mod: 21*; NR2E3 ag-2: 2; PG9 Ab binder: -3; Rev-erbA confirm: 33*; RORg counter: >40

How did CN(Cc1ccccc1)C(=O)c1cnc(Cc2c[nH]c3ccccc23)c(I)c1 do in these assays?
NR2E3 ag-1: 23; Rev-erbA mod: 16*; PG9 Ab binder: 1; Rev-erbA confirm: 3

Results for CCc1nc(OCc2ccccc2)c2sc3nc4c(cc3c2n1)COC(C)(C)C4 ?
NR2E3 ag-1: -5; Rev-erbA mod: 7; NR2E3 ag-2: -1; PG9 Ab binder: -4

Results for CCN(CC)S(=O)(=O)c1ccc(C(=O)NNC(=O)c2csc(N3CCOCC3)n2)cc1 ?
NR2E3 ag-1: 1; Rev-erbA mod: -1; NR2E3 ag-2: -1; PG9 Ab binder: 3

What do the screens show for `COc1ccc(-c2nc3c(c(=O)[nH]c(=O)n3Cc3ccccc3)n2C)cc1`?
NR2E3 ag-1: 0; Rev-erbA mod: 43*; NR2E3 ag-2: 5; PG9 Ab binder: 0; Rev-erbA confirm: 0

What do the screens show for `Cc1nn(C)c(C)c1N1C(=O)c2cccc3c(N)ccc(c23)C1=O`?
NR2E3 ag-1: -19; Rev-erbA mod: 175*; NR2E3 ag-2: -7; PG9 Ab binder: -9; Rev-erbA confirm: 157*; RORg counter: 1.8*

Screening results: PubChem, several laboratories
